# Reference: ChEMBL document CHEMBL1150290, “Novel anti-inflammatory agents based on pyridazinone scaffold; design, synthesis and in vivo activity” (Bioorg Med Chem, 2008)
# Experiments:
# Rattus norvegicus [1] = assay: Antiinflammatory activity against carrageenan-induced paw edema in sc dosed Albino rat assessed as inhibition of paw edema volume measured 4 hrs after carrageenan challenge; type: functional
# Method in brief: (§1)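 Rats randomized into groups of six. Edema induced by subplantar injection of 50 µL 2% carrageenan in 0.9% saline. Compounds in DMSO given sc at 5, 10, 15, 20 and 25 µmol/kg, 1 h before carrageenan; controls got DMSO. Paw volume read by water plethysmometer immediately and 4 h after carrageenan. Protection = (Vc − Vd)/Vc × 100. ED50 taken from dose-response curves at 4 h. Means ± SEM.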
# Rattus norvegicus [2] = assay: Toxicity in Albino rat assessed as gastric-ulcerogenic effect at 30 uM/kg, po twice daily for 3 days; type: organism-based; settings: in vivo, 72 h, 30 µM/kg per day
# Method in brief: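 Male albino rats (100–120 g), six per group, fasted 12 h with water ad libitum. Compounds given orally in two equal doses at 0 and 12 h for three successive days, 30 µM/kg per day; controls received 1% gum acacia orally. Rats killed with diethyl ether 6 h after the last dose and stomachs removed. Lesion severity scored on an arbitrary scale as ulcer index; % ulceration = ulcer-bearing animals/total × 100.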
# Rattus norvegicus [3] = assay: Antiinflammatory activity in sc dosed Albino rat assessed as protection against carrageenan-induced paw edema measured 4 hrs after carrageenan challenge; type: functional; method in brief: as §1
# Rattus norvegicus [4] = assay: Antiinflammatory activity in sc dosed Albino rat assessed as protection against carrageenan-induced paw edema measured 4 hrs after carrageenan challenge relative to indomethacin; type: functional
Structure (SMILES),ED50 (Rattus norvegicus [1]) [µmol/kg],Activity (Rattus norvegicus [2]) [%],Activity (Rattus norvegicus [3]) [%],Activity (Rattus norvegicus [4])
O=C1CCC(/C=C/c2ccc(Oc3ccccc3)cc2)=NN1,28.8,0,–,–
O=C1CCC(/C=C/c2ccc(-c3ccccc3)cc2)=NN1c1ccccc1,38.6,10,–,–
Cc1ccc(-c2cc(C(F)(F)F)nn2-c2ccc(S(N)(=O)=O)cc2)cc1 [CELECOXIB],16.7,0,77.5,104.23
CN1N=C(/C=C/c2ccc3c(c2)OCO3)CCC1=O,34.3,10,–,–
O=C1CCC(/C=C/c2ccc3c(c2)OCCO3)=NN1,27,0,–,–
O=C1CCC(CCc2ccc3c(c2)OCCO3)=NN1,17,0,61.22,82.28
COc1ccc2c(c1)c(CC(=O)O)c(C)n2C(=O)c1ccc(Cl)cc1 [INDOMETHACIN],9.7,100,74.4,–
O=C1CCC(CCc2ccc(-c3ccccc3)cc2)=NN1,18.7,10,58.16,78.17
CN1N=C(CCc2ccc(-c3ccccc3)cc2)CCC1=O,22.3,0,–,–
O=C1CCC(/C=C/c2ccc(-c3ccccc3)cc2)=NN1,24.6,10,–,–
CN1N=C(/C=C/c2ccc(-c3ccccc3)cc2)CCC1=O,32.4,20,–,–
